ChEMBL document CHEMBL4020816

Experiments:
Cannabinoid receptor 1 [1] = molecular target: T1, Cannabinoid receptor 1 (Homo sapiens, UniProt P21554); experiment: Displacement of [3H]CP55940 from recombinant human CB1 receptor expressed in beta-galactosidase expressing CHOK1 cell membranes after 60 mins by scintillation spectrometry
Cannabinoid receptor 1 [2] = molecular target: T1, Cannabinoid receptor 1; experiment: Displacement of [3H]CP55940 from recombinant human CB1 receptor expressed in beta-galactosidase expressing CHOK1 cell membranes assessed as kinetic rate index by measuring ratio of radioligand binding at 30 mins to 240 mins by scintillation spectrometry
Cannabinoid receptor 1 [3] = molecular target: T1, Cannabinoid receptor 1; experiment: Antagonist activity at recombinant human CB1 receptor expressed in HEK293 cell membranes assessed as inhibition of CP55940-induced [35S]GTPgammaS binding preincubated for 1 hr followed by CP55940 addition and subsequent incubation with [35S]GTPgammaS measured after 30 mins by scintillation spectrometry; type: functional
Summary of the method: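 Antagonism was measured by [35S]GTPγS binding at 30 °C on membranes of HEK-293 cells stably expressing recombinant human CB1.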

T1 sequence (P21554 whole entry): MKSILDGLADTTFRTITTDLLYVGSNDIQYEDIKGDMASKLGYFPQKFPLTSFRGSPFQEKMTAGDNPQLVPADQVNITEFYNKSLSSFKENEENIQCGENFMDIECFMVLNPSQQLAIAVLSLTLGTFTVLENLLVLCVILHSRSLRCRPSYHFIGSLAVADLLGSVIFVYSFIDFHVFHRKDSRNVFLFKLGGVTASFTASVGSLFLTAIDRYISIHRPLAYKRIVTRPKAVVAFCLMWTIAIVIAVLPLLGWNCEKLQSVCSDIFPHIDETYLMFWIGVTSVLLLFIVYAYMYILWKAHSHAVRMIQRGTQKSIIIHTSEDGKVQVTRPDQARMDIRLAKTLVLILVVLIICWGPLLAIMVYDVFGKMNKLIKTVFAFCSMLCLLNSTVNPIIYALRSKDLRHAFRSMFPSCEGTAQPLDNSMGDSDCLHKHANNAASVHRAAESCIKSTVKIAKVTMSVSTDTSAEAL

Row | Compound | Ki (Cannabinoid receptor 1 [1]; read-out: Ki) [nM] | Ratio (Cannabinoid receptor 1 [2]) | IC50 (Cannabinoid receptor 1 [3]; read-out: IC50) [nM] | IC50 (Cannabinoid receptor 1 [3]; read-out: pIC50 (converted)) [nM] | Ki (Cannabinoid receptor 1 [1]; read-out: pKi (converted)) [nM]
1 | Cc1c(C(=O)N[C@H]2CCCC[C@H]2N)nc(-c2ccc(Cl)cc2Cl)n1-c1ccc(OS(=O)(=O)CCC(F)(F)F)cc1 (racemic) | 0.52 | 0.79 | 7.1 |  | 
2 | Cc1c(C(=O)NN2CCCCC2)nc(-c2ccc(Cl)cc2Cl)n1-c1ccc(OS(=O)(=O)CCC(F)(F)F)cc1 | 0.11 | 1.02 | 1.1 |  | 
3 | Cc1c(C(=O)Nc2ccc(C(F)(F)F)nc2)nc(-c2ccc(Cl)cc2Cl)n1-c1ccc(OS(=O)(=O)CCC(F)(F)F)cc1 | 0.31 | 1.12 | 2.2 |  | 
4 | Cc1c(C(=O)Nc2ccc(F)nc2)nc(-c2ccc(Cl)cc2Cl)n1-c1ccc(OS(=O)(=O)CCC(F)(F)F)cc1 | 0.13 | 0.7 |  | 1.26 | 
5 | Cc1c(C(=O)N[C@@H]2CCCC[C@@H]2N(C)C)nc(-c2ccc(Cl)cc2Cl)n1-c1ccc(OS(=O)(=O)CCC(F)(F)F)cc1 (racemic) |  | 0.74 |  |  | 
6 | CCCS(=O)(=O)Oc1ccc(-n2c(-c3ccc(Cl)cc3Cl)nc(C(=O)NN3CCCCC3)c2C)cc1 | 0.28 | 0.59 | 1.8 |  | 
7 | Cc1c(C(=O)NN2CCCCC2)nc(-c2ccc(Cl)cc2Cl)n1-c1ccc(OCCC(F)(F)F)cc1 | 1.26 | 0.9 | 5.6 |  | 
8 | Cc1c(C(=O)NC2CCC(O)CC2)nc(-c2ccc(Cl)cc2Cl)n1-c1ccc(OS(=O)(=O)CCC(F)(F)F)cc1 (mixture of isomers) | 0.37 | 0.88 | 3.8 |  | 
9 | Cc1c(C(=O)NN2CCCCC2)nc(-c2ccc(Cl)cc2Cl)n1-c1ccc(OS(=O)(=O)CCC(C)C)cc1 | 0.2 | 1.02 | 1.3 |  | 
10 | CCCCS(=O)(=O)Oc1ccc(-n2c(-c3ccc(Cl)cc3Cl)nc(C(=O)NN3CCCCC3)c2C)cc1 | 0.18 | 0.77 | 1.3 |  | 
11 | Cc1c(C(=O)NN2CCCCC2)nc(-c2ccc(Cl)cc2Cl)n1-c1ccc(OS(=O)(=O)CCC(C)(C)C)cc1 | 0.6 | 0.73 | 2.4 |  | 
12 | Cc1c(C(=O)NN2CCCCC2)nc(-c2ccc(Cl)cc2Cl)n1-c1ccc(OCCCC(F)(F)F)cc1 | 0.32 | 0.8 | 1.2 |  | 
13 | Cc1c(C(=O)NN2CCCCC2)nc(-c2ccc(Cl)cc2Cl)n1-c1ccc(OS(=O)(=O)CCCC(F)(F)F)cc1 | 0.062 | 0.93 | 1.2 |  | 
14 | Cc1c(C(=O)NN2CCCCC2)nc(-c2ccc(Cl)cc2Cl)n1-c1ccc(OCCCF)cc1 | 0.34 | 1.09 | 6 |  | 0.1
15 | Cc1c(C(=O)N[C@@H]2CCCC[C@@H]2O)nc(-c2ccc(Cl)cc2Cl)n1-c1ccc(OS(=O)(=O)CCC(F)(F)F)cc1 | 0.027 | 1.06 | 1.8 |  | 0.01
16 | Cc1c(C(=O)N[C@@H]2CCCC[C@H]2O)nc(-c2ccc(Cl)cc2Cl)n1-c1ccc(OS(=O)(=O)CCC(F)(F)F)cc1 | 0.3 | 0.74 | 1.7 |  | 
17 | Cc1ccc(NC(=O)c2nc(-c3ccc(Cl)cc3Cl)n(-c3ccc(OS(=O)(=O)CCC(F)(F)F)cc3)c2C)nc1 | 0.14 | 0.92 | 1.7 |  | 
18 | Cc1c(C(=O)N[C@H]2CCC[C@H](O)C2)nc(-c2ccc(Cl)cc2Cl)n1-c1ccc(OS(=O)(=O)CCC(F)(F)F)cc1 (racemic) | 0.1 | 0.89 | 1.1 |  | 
19 | Cc1c(C(=O)Nc2ccc(OC(F)(F)F)cc2)nc(-c2ccc(Cl)cc2Cl)n1-c1ccc(OS(=O)(=O)CCC(F)(F)F)cc1 | 0.22 | 1.29 | 0.66 |  | 0.501
20 | Cc1c(C(=O)NN2CCCCC2)nc(-c2ccc(Cl)cc2Cl)n1-c1ccc(OS(=O)(=O)CCCF)cc1 | 0.32 | 0.88 | 3.1 |  | 
21 | Cc1c(C(=O)Nc2ccc(C(F)(F)F)cn2)nc(-c2ccc(Cl)cc2Cl)n1-c1ccc(OS(=O)(=O)CCC(F)(F)F)cc1 | 0.19 | 1.39 | 0.61 |  | 
22 | Cc1c(C(=O)NN2CCCC(O)C2)nc(-c2ccc(Cl)cc2Cl)n1-c1ccc(OS(=O)(=O)CCC(F)(F)F)cc1 (racemic) | 0.27 | 0.71 | 2.7 |  | 
